In brackets after ≈: the same amount, converted by molar mass. Activity calls are given as the source filed them. The calls are words filed in the database; no cut-off is given here.
Assays:
Homo sapiens [1] = species: Homo sapiens; experiment: Selectivity ratio of Ki for purified recombinant human full-length DNA-PK to Ki for recombinant human full-length N-terminal Flag epitope-tagged ATR expressed in HEK293T cells
Outline: (§1)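 Ratio of Ki values from the radiometric [γ-33P]ATP phosphocellulose-capture assays with full-length kinases: ATM or DNA-PK Ki over ATR Ki.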

[2] = molecular target: Serine-protein kinase ATM (Homo sapiens, UniProt Q13315); experiment: Inhibition of full-length ATM (unknown origin) using DPSVEPPLSQETFSDKKK peptide as substrate measured after 24 hrs in presence of [gamma-33P] ATP by microbeta liquid scintillation counting analysis
Chain of Serine-protein kinase ATM (Q13315 whole entry): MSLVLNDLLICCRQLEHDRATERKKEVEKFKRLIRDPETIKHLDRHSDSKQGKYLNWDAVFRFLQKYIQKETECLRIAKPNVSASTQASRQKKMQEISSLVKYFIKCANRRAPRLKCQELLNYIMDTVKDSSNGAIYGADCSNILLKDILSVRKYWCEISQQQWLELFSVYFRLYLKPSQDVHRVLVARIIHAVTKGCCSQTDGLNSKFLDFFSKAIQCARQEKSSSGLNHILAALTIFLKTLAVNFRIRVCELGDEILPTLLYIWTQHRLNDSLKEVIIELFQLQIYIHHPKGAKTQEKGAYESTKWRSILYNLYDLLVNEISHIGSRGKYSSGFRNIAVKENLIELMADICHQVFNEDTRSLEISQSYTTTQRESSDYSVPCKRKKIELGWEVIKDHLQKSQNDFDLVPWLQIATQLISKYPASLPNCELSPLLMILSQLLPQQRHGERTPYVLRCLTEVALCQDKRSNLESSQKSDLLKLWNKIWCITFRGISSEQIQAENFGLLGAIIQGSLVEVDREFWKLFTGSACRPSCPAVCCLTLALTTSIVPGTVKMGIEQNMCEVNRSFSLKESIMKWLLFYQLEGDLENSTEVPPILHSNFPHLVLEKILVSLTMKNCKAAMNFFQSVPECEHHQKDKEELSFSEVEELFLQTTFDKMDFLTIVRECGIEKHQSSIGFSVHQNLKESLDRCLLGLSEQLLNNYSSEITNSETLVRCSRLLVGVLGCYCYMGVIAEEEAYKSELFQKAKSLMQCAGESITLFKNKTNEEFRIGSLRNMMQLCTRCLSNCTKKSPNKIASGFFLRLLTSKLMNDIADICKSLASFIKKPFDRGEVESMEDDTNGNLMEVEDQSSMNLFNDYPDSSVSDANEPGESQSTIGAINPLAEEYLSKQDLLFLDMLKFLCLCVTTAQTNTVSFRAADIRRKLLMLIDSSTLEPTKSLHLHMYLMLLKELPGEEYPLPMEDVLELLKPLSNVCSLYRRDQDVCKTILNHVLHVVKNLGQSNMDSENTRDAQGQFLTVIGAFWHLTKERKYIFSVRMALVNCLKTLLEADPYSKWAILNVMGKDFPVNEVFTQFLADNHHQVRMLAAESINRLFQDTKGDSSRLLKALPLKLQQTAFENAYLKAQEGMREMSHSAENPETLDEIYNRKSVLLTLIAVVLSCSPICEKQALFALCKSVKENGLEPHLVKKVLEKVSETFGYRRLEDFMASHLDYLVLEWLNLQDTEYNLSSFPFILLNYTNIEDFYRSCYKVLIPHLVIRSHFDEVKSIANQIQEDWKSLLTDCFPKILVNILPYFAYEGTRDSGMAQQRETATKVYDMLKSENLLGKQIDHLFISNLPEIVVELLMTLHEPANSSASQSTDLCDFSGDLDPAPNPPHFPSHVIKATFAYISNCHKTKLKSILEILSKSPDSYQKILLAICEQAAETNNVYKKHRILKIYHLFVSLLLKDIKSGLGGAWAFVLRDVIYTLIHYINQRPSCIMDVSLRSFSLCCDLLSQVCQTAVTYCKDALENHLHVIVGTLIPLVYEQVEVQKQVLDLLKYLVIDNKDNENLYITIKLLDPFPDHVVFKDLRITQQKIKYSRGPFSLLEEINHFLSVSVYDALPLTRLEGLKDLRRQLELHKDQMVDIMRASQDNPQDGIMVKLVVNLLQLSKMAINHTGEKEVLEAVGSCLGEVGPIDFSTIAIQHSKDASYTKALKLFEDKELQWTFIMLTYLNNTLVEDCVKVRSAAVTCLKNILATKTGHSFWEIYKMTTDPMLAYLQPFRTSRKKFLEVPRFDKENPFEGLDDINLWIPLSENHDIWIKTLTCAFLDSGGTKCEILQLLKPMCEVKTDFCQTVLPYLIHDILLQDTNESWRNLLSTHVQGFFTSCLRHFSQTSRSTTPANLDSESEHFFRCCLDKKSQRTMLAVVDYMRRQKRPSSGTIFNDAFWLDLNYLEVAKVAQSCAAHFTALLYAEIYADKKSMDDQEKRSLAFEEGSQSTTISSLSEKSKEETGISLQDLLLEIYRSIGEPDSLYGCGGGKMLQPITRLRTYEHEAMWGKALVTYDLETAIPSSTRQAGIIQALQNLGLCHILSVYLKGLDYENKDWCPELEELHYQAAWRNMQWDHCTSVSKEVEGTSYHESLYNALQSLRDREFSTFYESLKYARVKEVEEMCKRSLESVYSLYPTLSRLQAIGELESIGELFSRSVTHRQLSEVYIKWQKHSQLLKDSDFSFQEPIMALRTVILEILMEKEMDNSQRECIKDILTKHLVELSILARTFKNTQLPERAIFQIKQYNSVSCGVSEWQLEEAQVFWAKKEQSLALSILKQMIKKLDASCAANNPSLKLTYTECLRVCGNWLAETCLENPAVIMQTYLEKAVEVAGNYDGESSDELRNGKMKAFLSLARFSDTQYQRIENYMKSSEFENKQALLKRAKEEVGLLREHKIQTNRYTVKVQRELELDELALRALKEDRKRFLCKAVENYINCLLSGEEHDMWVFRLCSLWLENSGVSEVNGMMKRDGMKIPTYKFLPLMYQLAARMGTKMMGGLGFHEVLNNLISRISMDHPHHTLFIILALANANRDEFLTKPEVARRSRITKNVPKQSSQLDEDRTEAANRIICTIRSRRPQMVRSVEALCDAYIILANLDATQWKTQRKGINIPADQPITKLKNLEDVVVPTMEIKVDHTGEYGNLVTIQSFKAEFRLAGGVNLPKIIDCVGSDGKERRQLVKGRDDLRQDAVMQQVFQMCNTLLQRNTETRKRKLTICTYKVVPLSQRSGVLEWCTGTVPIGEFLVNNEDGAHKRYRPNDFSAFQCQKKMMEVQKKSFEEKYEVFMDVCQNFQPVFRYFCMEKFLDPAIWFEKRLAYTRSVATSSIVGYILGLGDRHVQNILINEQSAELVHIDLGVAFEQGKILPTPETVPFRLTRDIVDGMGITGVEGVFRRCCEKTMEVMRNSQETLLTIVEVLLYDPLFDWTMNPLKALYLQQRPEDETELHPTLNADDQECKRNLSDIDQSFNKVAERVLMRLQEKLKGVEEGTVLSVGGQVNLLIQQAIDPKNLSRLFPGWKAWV
Outline: (§2)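 Radiometric phosphate incorporation assay with full-length kinase (ATR and ATM made in-house; DNA-PK purchased) premixed with buffer and target peptide. Compound added in DMSO over a range of concentrations, final DMSO 7%. Started with [γ-33P]ATP at 25 °C. Stopped with phosphoric acid (final 100 mM) and ATP (final […]), captured on phosphocellulose, washed with 100 mM phosphoric acid, then scintillation counted. Dose-response fitting.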

[3] = molecular target: T1, Serine/threonine-protein kinase ATR (Homo sapiens, UniProt Q13535); experiment: Inhibition of ATR in human HCT116 cells assessed as reduction in histone H2AX phosphorylation by Hoechst staining-based immunofluorescence microscopic analysis; format: cell-based
Homo sapiens [4] = species: Homo sapiens; experiment: Selectivity ratio of Ki for full-length ATM (unknown origin) to Ki for recombinant human full-length N-terminal Flag epitope-tagged ATR expressed in HEK293T cells; format: cell-based; outline: as §1
[5] = molecular target: DNA-dependent protein kinase catalytic subunit (Homo sapiens, UniProt P78527); experiment: Inhibition of purified recombinant human full-length DNA-PK using EPPLSQEAFADLWKKK peptide as substrate measured after 2 hrs in presence of [gamma-33P] ATP by microbeta liquid scintillation counting analysis; outline: as §2
[6] = molecular target: T1, Serine/threonine-protein kinase ATR; experiment: Inhibition of recombinant human full-length N-terminal Flag epitope-tagged ATR expressed in HEK293T cells using ASELPASQPQPFSAKKK peptide as substrate measured after 24 hrs in presence of [gamma-33P] ATP by microbeta liquid scintillation counting analysis; outline: as §2
[7] = molecular target: Glycogen synthase kinase-3 beta (Homo sapiens, UniProt P49841); experiment: Inhibition of human GSK3beta
Chain of Glycogen synthase kinase-3 beta (P49841 whole entry): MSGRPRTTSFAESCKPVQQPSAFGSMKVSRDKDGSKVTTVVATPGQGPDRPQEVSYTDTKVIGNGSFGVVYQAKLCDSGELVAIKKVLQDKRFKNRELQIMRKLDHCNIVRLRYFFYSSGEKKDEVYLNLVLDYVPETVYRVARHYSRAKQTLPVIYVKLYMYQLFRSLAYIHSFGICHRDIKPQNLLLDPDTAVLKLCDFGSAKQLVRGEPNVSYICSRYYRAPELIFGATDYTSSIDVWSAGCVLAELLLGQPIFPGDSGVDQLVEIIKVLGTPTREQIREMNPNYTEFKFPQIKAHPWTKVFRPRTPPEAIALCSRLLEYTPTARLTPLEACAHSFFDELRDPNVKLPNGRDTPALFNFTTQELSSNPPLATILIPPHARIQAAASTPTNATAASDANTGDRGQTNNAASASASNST

[8] = Aqueous solubility of the compound in PBS incubated overnight by UPLC-MS analysis; format: physicochemical
Outline: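 Compounds dissolved in DMSO (standard) or in DPBS (10 mM phosphate, 140 mM NaCl) to at most 200 µM. PBS samples sealed, shaken overnight at room temperature, then centrifuged 45 min at 4000 rpm, 22 °C. UV AUC from UPLC-MS compared with the DMSO standard: solubility = AUC(PBS)/AUC(standard) × [standard].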

HCT-116 [9] = experiment: Potentiation of cisplatin-induced antiproliferative activity against human HCT116 cells assessed as reduction in cell viability at 500 nM measured after 96 hrs by MTS assay; format: functional, cell-based
Outline: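 HCT116 cells from ATCC, exponentially growing, plated and left to adhere overnight. Compound and cisplatin added at the indicated concentrations, then incubated 96 h. MTS reagent added and absorbance read at 490 nm after 1 h. Synergy and antagonism assessed with Macsynergy analysis.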

[10] = Dissociation constant, pKa of compound; format: physicochemical
Cytochrome P450 2C9 = Cytochrome P450 2C9 (Homo sapiens, UniProt P11712); experiment: Inhibition of CYP2C9 (unknown origin); format: ADME
[11] = Half life in Sprague-Dawley rat at 10 mg/kg administered as iv infusion for 3 hrs; format: ADME, organism-based; conditions: in vivo
Outline: (§3)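 Male Sprague-Dawley rats (about 200-350 g), catheterized in jugular and femoral veins under isoflurane; n=3. IV infusion at 3.33 mg/kg/h for 3 h (nominal 10 mg/kg, as free base) in 5% Captisol:2.5% mannitol in water. Jugular blood drawn at 0-51 h, centrifuged 3,000 G, 10 min, 4 °C; plasma collected.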

[12] = molecular target: Voltage-gated inwardly rectifying potassium channel KCNH2 (Homo sapiens, UniProt Q12809); experiment: Inhibition of human ERG
Chain of Voltage-gated inwardly rectifying potassium channel KCNH2 (Q12809 whole entry): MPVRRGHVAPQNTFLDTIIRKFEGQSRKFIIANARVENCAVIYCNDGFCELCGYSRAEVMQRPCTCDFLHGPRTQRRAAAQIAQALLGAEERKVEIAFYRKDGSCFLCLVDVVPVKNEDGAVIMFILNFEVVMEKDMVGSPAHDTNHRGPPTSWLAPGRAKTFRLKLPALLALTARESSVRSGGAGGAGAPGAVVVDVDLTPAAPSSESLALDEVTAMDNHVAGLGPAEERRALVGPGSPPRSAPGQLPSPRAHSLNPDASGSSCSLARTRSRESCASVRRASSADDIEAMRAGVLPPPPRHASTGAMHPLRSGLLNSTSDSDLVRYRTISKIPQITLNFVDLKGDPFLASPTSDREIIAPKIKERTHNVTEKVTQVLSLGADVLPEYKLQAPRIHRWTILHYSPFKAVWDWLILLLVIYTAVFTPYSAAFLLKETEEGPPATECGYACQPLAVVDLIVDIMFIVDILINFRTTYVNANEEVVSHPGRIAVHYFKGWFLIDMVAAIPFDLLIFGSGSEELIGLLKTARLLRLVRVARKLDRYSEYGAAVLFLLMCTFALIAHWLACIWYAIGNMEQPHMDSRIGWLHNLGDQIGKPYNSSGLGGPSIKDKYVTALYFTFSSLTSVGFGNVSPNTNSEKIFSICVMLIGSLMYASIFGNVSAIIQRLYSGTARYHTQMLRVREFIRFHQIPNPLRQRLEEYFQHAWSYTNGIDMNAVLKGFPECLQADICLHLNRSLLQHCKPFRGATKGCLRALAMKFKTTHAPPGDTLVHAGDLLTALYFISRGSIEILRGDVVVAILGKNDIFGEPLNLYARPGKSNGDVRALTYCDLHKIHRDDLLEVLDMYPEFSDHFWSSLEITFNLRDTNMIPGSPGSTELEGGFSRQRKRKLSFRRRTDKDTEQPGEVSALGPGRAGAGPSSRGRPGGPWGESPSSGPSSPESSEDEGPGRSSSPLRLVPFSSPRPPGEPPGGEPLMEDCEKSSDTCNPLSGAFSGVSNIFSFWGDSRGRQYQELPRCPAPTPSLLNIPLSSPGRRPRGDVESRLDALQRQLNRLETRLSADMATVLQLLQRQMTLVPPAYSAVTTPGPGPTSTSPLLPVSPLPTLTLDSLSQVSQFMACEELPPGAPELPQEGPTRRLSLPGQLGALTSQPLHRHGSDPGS

[13] = molecular target: Vascular endothelial growth factor receptor 3 (Homo sapiens, UniProt P35916); experiment: ATP competitive inhibition of human Flt4
[14] = molecular target: Cytochrome P450 2D6, Homo sapiens (UniProt P10635); experiment: Inhibition of CYP2D6 (unknown origin)
[15] = molecular target: Tyrosine-protein kinase SYK (Homo sapiens, UniProt P43405); experiment: Inhibition of human SYK
[16] = molecular target: Receptor-type tyrosine-protein kinase FLT3 (Homo sapiens, UniProt P36888, D835Y); experiment: ATP competitive inhibition of human Flt3 D835Y mutant
[17] = molecular target: Mast/stem cell growth factor receptor Kit (Homo sapiens, UniProt P10721, D816H); experiment: ATP competitive inhibition of human c-Kit D816H mutant
[18] = molecular target: Glycogen synthase kinase-3 alpha (Homo sapiens, UniProt P49840); experiment: ATP competitive inhibition of human GSK3alpha
Chain of Glycogen synthase kinase-3 alpha (P49840 whole entry): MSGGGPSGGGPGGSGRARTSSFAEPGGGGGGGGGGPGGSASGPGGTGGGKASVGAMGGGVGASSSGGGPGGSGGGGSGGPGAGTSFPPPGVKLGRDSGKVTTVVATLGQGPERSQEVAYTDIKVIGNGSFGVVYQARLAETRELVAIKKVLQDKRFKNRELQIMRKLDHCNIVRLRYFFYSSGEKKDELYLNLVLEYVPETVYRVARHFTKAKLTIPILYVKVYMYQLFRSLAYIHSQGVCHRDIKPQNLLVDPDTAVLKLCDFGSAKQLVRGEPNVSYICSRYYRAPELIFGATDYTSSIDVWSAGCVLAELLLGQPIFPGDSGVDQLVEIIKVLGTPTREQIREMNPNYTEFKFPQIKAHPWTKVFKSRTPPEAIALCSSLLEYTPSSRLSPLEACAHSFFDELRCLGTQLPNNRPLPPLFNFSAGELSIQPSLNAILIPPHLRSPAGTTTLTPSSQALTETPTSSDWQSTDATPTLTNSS

[19] = molecular target: Tyrosine-protein kinase ABL1 (Homo sapiens, UniProt P00519, T315I); experiment: ATP competitive inhibition of human ABL T315I mutant
[20] = molecular target: Mitogen-activated protein kinase kinase kinase 9 (Homo sapiens, UniProt P80192); experiment: ATP competitive inhibition of human MLK1
[21] = molecular target: Tyrosine-protein kinase JAK2 (Homo sapiens, UniProt O60674); experiment: Inhibition of human JAK2
[22] = Permeability across apical to basolateral side in human Caco2 cells; format: ADME, cell-based; conditions: Caco-2, read-out: permeability
[23] = molecular target: Dual specificity tyrosine-phosphorylation-regulated kinase 2 (Homo sapiens, UniProt Q92630); experiment: ATP competitive inhibition of human DYRK2
[24] = molecular target: Receptor-type tyrosine-protein kinase FLT3 (Homo sapiens, UniProt P36888); experiment: Inhibition of human Flt3
HCT-116 [25] = experiment: Potentiation of cisplatin-induced antiproliferative activity against human HCT116 cells assessed as reduction in cell viability at < 50 nM measured after 96 hrs by MTS assay; format: functional, cell-based
Outline: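 HCT116 cells plated and left to adhere overnight. Compound and cisplatin added the next day at set concentrations, then incubated 96 h. MTS reagent added; absorbance at 490 nm read after 1 h. Synergy and antagonism assessed by MacSynergy analysis.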

[26] = Volume of distribution at steady state in Sprague-Dawley rat at 10 mg/kg administered as iv infusion for 3 hrs; format: ADME, organism-based; conditions: in vivo, read-out: Vdss; outline: as §3
[27] = molecular target: Tyrosine-protein kinase Mer (Homo sapiens, UniProt Q12866); experiment: ATP competitive inhibition of human Mer

CC(C)S(=O)(=O)c1ccc(-c2cnc(N)c(-c3nnc(-c4ccccc4)s3)n2)cc1
Ratio Ki (Homo sapiens [1]): > 1000 | Ki [2]: > 4000 nM | IC50 [3]: 1700 nM | Ratio Ki (Homo sapiens [4]): > 1000 | Ki [5]: > 4000 nM | Ki [6]: 1 nM

CC(C)S(=O)(=O)c1ccc(-c2cnc(N)c(-c3cc(-c4ccccc4)no3)n2)cc1
Ratio Ki (Homo sapiens [1]): > 1000 | Ki [2]: 1400 nM | IC50 [3]: 1100 nM | Ki [7]: 650 nM | solubility [8]: < 0.3 µM | Ratio Ki (Homo sapiens [4]): > 1000 | Ki [5]: > 4000 nM | Ki [6]: 1 to 1.3 nM

CC(C)S(=O)(=O)c1ccc(-c2cnc(N)c(-c3noc(-c4ccccc4)n3)n2)cc1
Ki [2]: 400 nM | IC50 [3]: 2300 nM | Ki [5]: 4000 nM | Ki [6]: 5 nM

CNCc1ccc(-c2cc(-c3nc(-c4ccc(S(=O)(=O)C(C)C)cc4)cnc3N)on2)cc1Cl
Ki [2]: 190 nM | IC50 [3]: 130 nM | solubility [8]: 1.36 µM (≈ 0.677 µg/mL) | Ki [5]: > 4000 nM | Ki [6]: 2.4 nM

CC(C)S(=O)(=O)c1ccc(-c2cnc(N)c(-c3cc(-c4ccc(CN)cc4)no3)n2)cc1
Ki [2]: 115 nM | IC50 [3]: > 25000 nM | solubility [8]: 12.5 µM (≈ 5.62 µg/mL) | Ki [5]: > 4000 nM | Ki [6]: 0.27 nM

CC(C)S(=O)(=O)c1ccc(-c2cnc(N)c(-c3cc(-c4ccc([C@@H](C)N)cc4)no3)n2)cc1
Ki [2]: 105 nM | IC50 [3]: 130 nM | solubility [8]: 45.1 µM (≈ 20.9 µg/mL) | Ki [5]: 1700 nM | Ki [6]: 0.53 nM

CS(=O)(=O)c1ccc(-c2cnc(N)c(C(=O)Nc3ccccc3)n2)cc1
Activity (HCT-116 [9]): Active

CC(C)S(=O)(=O)c1ccc(-c2cnc(N)c(-c3ncc(-c4ccccc4)o3)n2)cc1
Ki [2]: > 10000 nM | IC50 [3]: > 2500 nM | Ki [5]: > 4000 nM

CNCc1ccc(-c2cc(-c3nc(-c4ccc(S(=O)(=O)C(C)C)cc4)cnc3N)on2)c(Cl)c1
Ki [2]: 93 nM | IC50 [3]: 210 nM | solubility [8]: 4.4 µM (≈ 2.19 µg/mL) | Ki [5]: 2610 nM | Ki [6]: 0.75 nM

CC(C)S(=O)(=O)c1ccc(-c2cnc(N)c(-c3nnc(-c4ccccc4)o3)n2)cc1
Ratio Ki (Homo sapiens [1]): > 1000 | Ki [2]: > 10000 nM | IC50 [3]: 410 nM | Ki [7]: 22 nM | Ratio Ki (Homo sapiens [4]): > 1000 | Ki [5]: 8900 nM | Ki [6]: 1 nM

CC(C)S(=O)(=O)c1ccc(-c2cnc(N)c(C(=O)Nc3ccccc3)n2)cc1
Ki [2]: 4000 nM | IC50 [3]: 1030 nM | Ki [5]: 2800 nM | Ki [6]: 4 nM

CC(C)S(=O)(=O)c1ccc(-c2cnc(N)c(C3CC(c4ccccc4)=NO3)n2)cc1 (racemic)
Ki [2]: > 4000 nM | IC50 [3]: > 2500 nM | Ki [5]: > 4000 nM

CCNCc1ccc(-c2cc(-c3nc(-c4ccc(S(=O)(=O)C(C)C)cc4)cnc3N)on2)cc1
Ki [2]: 47 nM | IC50 [3]: 76 nM | solubility [8]: 72 µM (≈ 34.4 µg/mL) | Ki [5]: 3350 nM | Ki [6]: 0.21 nM

CC(C)S(=O)(=O)c1ccc(-c2cnc(N)c(-c3cc(-c4ccc(CNC5CCOCC5)cc4)no3)n2)cc1
pKa [10]: 9.7 | Ki [2]: 189 nM | solubility [8]: 0.8 µM (≈ 0.427 µg/mL) | Ki [5]: > 4000 nM

CC(C)S(=O)(=O)c1ccc(-c2cnc(N)c(-c3cc(-c4ccccc4)on3)n2)cc1
Ki [2]: 1300 nM | IC50 [3]: 800 nM | Ki [7]: 530 nM | Ki [5]: > 4000 nM | Ki [6]: 2 nM

CC(C)S(=O)(=O)c1ccc(-c2cnc(N)c(-c3nc(-c4ccccc4)no3)n2)cc1
Ki [2]: 1350 nM | IC50 [3]: > 2500 nM | Ki [5]: > 1600 nM | Ki [6]: 26 nM

CC(C)S(=O)(=O)c1ccc(-c2cnc(N)c(-c3cnc(-c4ccccc4)o3)n2)cc1
Ki [2]: > 10000 nM | Ki [5]: > 4000 nM | Ki [6]: 21 nM

CNCc1ccc(-c2cc(-c3nc(-c4ccc(S(=O)(=O)C(C)C)cc4)cnc3N)on2)cc1 [BERZOSERTIB]
IC50 (Cytochrome P450 2C9): > 30000 nM | half-life [11]: 11.6 h | IC50 [12]: 3000 nM | Ki [13]: 8 nM | IC50 [14]: > 30000 nM | pKa [10]: 8.2 | Ki [15]: 190 nM | Ki [16]: 18 nM | Ki [17]: 39 nM | Ki [2]: 44 nM | Ki [18]: 33 nM | Ki [19]: 59 nM | Ki [20]: 15 nM | Ki [7]: 140 nM | solubility [8]: 52 µM (≈ 24.1 µg/mL) | Ki [21]: 150 nM | Papp A→B [22]: 7.2 ×10⁻⁶ cm/s | Ki [23]: 26 nM | Ki [24]: 130 nM | Activity (HCT-116 [25]): Active | Vd [26]: 21 L/kg | Ki [27]: 30 nM | Ki [5]: > 4000 nM

CC(C)S(=O)(=O)c1ccc(-c2cnc(N)c(-c3cn(-c4ccccc4)nn3)n2)cc1
Ki [2]: 1300 nM | IC50 [3]: > 2500 nM | Ki [5]: > 4000 nM

CC(C)S(=O)(=O)c1ccc(-c2cnc(N)c(-c3cc(-c4ccc([C@H](C)N)cc4)no3)n2)cc1
Ki [2]: 82 nM | IC50 [3]: 300 nM | solubility [8]: 27.9 µM (≈ 12.9 µg/mL) | Ki [5]: 785 nM | Ki [6]: 1.24 nM
